High-throughput results: PubChem, The Scripps Research Institute Molecular Screening Center
TAAR1 antagonist – antagonists of human TAAR1 | 360,000 tested, 1.5% active | inhibition, % at 3 µM | Q96RJ0 | CHO RD-HGA16 TAAR1, Fluo-8 calcium fluorescence, antagonist;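 active = inhibition above a per-plate cutoff, the mean inhibition of test compounds on that plate plus 3 SD, cut at about 49% in these data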
Target sequence (Q96RJ0 whole entry, looked up): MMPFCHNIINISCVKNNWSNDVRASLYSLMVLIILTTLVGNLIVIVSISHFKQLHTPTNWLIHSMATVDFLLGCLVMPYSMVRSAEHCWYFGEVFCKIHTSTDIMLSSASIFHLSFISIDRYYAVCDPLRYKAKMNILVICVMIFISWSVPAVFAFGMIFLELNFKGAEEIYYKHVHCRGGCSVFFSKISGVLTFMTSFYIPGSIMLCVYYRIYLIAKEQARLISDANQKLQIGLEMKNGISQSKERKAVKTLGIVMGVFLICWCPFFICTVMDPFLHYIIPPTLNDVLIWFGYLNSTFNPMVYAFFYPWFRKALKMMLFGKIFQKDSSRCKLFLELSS
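System: RD-HGA16 CHO cells with stable hTAAR1 and Gα16 | Probe or stimulus: EC80 β-phenethylamine stimulus | Dosing: 3 µM, single point | Times: Dye loading 75 min at 37 °C, then 30 min room temperature | Measured by: Fluo-8 calcium-sensitive fluorescence | Read-out basis: % inhibition of agonist calcium response | Replicates: n of 1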
TAAR1 agonist – human TAAR1 agonism; Q96RJ0; CHO RD-HGA16 TAAR1, Fluo-8 calcium fluorescence; vehicle wells 0%, saturating PEA agonist 100%; activation, % at 3 µM; 360,000 tested, 0.99% active;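 active = activation above the mean activation of all test compounds in the run plus 3 SD, cut at about 38% in these data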
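Test system: RD-HGA16 (CHO) cells co-expressing Gα16 and hTAAR1 / Benchmarks: DMSO vehicle as 0%, PEA at EC100 as 100% / Repeats: no replicates (n 1) / Measure: % activation from peak over basal fluorescence ratio, DMSO-to-PEA scaled / Timing: 17-24 h plating, Fluo-8 75 min 37 °C, 30 min RT / Technique: kinetic Fluo-8 calcium fluorescence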
OX1R antag-1 – blocks the human orexin 1 receptor; 330,000 tested, 1.8% active; O43613; OX1R-expressing cells, FRET antagonist read-out; AID 485270; inhibition, % at 6.6 µM; in the data active = inhibition mostly above about 38%, no sharp cut-off; inactive = mostly below about 40%
OX1R antag-2 – human HCRTR1 antagonism | inhibition, % at 5 µM | 330,000 tested, 0.43% active | CHO/OX1R cells, Fluo-8 calcium fluorescence, orexin A | AID 434989;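 active = inhibition above its plate's threshold, mean inhibition of all tested compounds on the plate plus 3 SD, cut at about 37% in these data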
GPR7 antagonist – antagonists of human GPR7 (neuropeptides B/W receptor 1). P48145. GPR7-expressing cells, fluorescence antagonist assay. inhibition, % at 4.4 µM. 290,000 tested, 1.1% active. AID 1861; in the data active = inhibition above about 16%, passing the limit was not always enough;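 also: cells stimulated with the agonist NPW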
Target sequence (P48145 whole entry, looked up): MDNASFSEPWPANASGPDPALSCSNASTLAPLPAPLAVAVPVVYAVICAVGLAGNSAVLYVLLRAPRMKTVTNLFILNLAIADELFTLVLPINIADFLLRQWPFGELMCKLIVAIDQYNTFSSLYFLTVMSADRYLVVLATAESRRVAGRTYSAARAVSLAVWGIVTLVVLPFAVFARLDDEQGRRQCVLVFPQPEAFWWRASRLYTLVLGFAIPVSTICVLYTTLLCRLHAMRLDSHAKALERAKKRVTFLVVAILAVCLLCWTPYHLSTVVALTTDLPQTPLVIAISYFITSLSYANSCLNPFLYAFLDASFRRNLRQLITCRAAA
CHO parental Ca – signal in parental CHO cells, OX1R antagonist counter-screen | inhibition, % at 5.6 µM | parental CHO-K1, ATP-induced calcium, Fluo-8 fluorescence | 330,000 tested, 0.63% active;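 active = inhibition above that plate's mean sample inhibition plus 3 SD, cut at about 26% in these data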
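Material: Parental CHO cells | Reagent: ATP | Compound dosing: Single nominal dose of 5.6 µM per compound | Detection: Intracellular calcium via Fluo-8 no-wash fluorescent dye | Read-out: % inhibition of ATP-induced calcium mobilization | Benchmarks: Low control ATP plus DMSO, high control DMSO only | Replicates: Singlicate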
Each line names hits and unclear results; the compound was inactive in the other large screens. Shown are actives, neighbours in structure and some others; about 4.6% of the full set was active somewhere.

COc1cc(NCCCC(C)N)c2ncccc2c1 (centres undefined)	none (no result: OX1R antag-1, OX1R antag-2, CHO parental Ca)
COc1ccc(S(=O)(=O)N(CC(=O)NC2CC2)c2ccc(C)cc2)cc1	none
S=c1[nH]nc(-c2cc(-c3ccccc3)n[nH]2)n1/N=C/c1ccc(Br)s1	none
CCN(CC)C(=O)CN(c1cc(Cl)ccc1OC)S(=O)(=O)c1ccc(C)c([N+](=O)[O-])c1	OX1R antag-1 74.3
O=C(c1nc2nc(-c3ccc(Cl)cc3)cc(C(F)(F)F)n2n1)N1CCOCC1	OX1R antag-1 46
Cc1nc2c(c(=O)c3ccccc3n2C)c(=O)n1-c1ccccc1	none
CCOc1ccc(C(=O)Nc2cc(-c3nc4ccccc4[nH]3)ccc2Cl)cc1[N+](=O)[O-]	TAAR1 antagonist 53, OX1R antag-1 68
Cc1ccc(C(=O)c2c3ccc([N+](=O)[O-])cc3[n+]([O-])n2CCC(N)=O)cc1	OX1R antag-1 62.3
CCCCNC(=O)c1onc(CCl)c1C(=O)OC	none
COc1ccc(C2=NN(CC(=O)Nc3cc(C)ccc3C)C(=O)CC2)cc1	none
Cc1ccc(NC(=O)CNC(=O)c2cccs2)nc1	none (no result: GPR7 antagonist)
Cc1ccc(OCC(O)CNC2CCCC2)c(C)c1 (centres undefined)	none (no result: OX1R antag-1, OX1R antag-2, CHO parental Ca)
C[C@H](CO)N1C[C@H](C)[C@@H](CN(C)C(=O)Nc2ccccc2)Oc2c(NC(=O)Nc3ccccc3)cccc2C1=O	TAAR1 antagonist 50 (no result: GPR7 antagonist)
Cc1csc(NC(=O)c2cc([N+](=O)[O-])cc([N+](=O)[O-])c2)n1	OX1R antag-1 63.9
COc1cc(C(=O)NC(C(=O)Nc2cccc(C(C)=O)c2)C(C)C)cc(OC)c1OC (centres undefined)	none
O=C(NCC1CCCN1S(=O)(=O)c1cccs1)C(=O)Nc1ccccc1Cl (centres undefined)	OX1R antag-1 44.8 (no result: GPR7 antagonist)
CC(C)NC(=O)Nc1ccc2c(c1)C(=O)N([C@H](C)CO)C[C@H](C)[C@@H](CN(C)Cc1ccc(C(F)(F)F)cc1)OCCCC[C@H](C)O2	none (no result: OX1R antag-1, OX1R antag-2, GPR7 antagonist, CHO parental Ca)
Cc1ccc(C)c(NC(=O)[C@@H]2CCCN2S(=O)(=O)c2ccccc2F)c1	OX1R antag-1 42.8 (no result: GPR7 antagonist)
CN(CC(=O)Nc1ccccc1Cl)CC(=O)Nc1c(F)cccc1F	none
Cc1cccnc1NC(=O)c1ccc(OCc2c(C)noc2C)cc1	none
COc1ccc(S(=O)(=O)N2CCCCCC2)cc1NC(=O)c1c2c(nc3ccccc13)CCN(Cc1ccccc1)C2	none
CN(C)CCNC(=O)C1(C)Cc2c(-c3cccc(C(F)(F)F)c3)ccnc2O1 (centres undefined)	none (no result: OX1R antag-1, OX1R antag-2, GPR7 antagonist, CHO parental Ca)
Cc1cc(OCC#N)nc(N)n1	none
CC(C)(C)OC(=O)N1CCCN(C(c2ccnc3ccccc23)c2nnnn2-c2ccc3c(c2)OCCO3)CC1 (centres undefined)	none (no result: OX1R antag-1, OX1R antag-2, GPR7 antagonist, CHO parental Ca)
Cc1nc2ccc(NC(=O)c3ccc(Cl)s3)cc2s1	OX1R antag-1 48, CHO parental Ca 33
CC(=O)N1c2ccc(S(=O)(=O)N3CCCCC3)cc2CC1C(=O)NCc1cccc(Cl)c1 (centres undefined)	none
COC(=O)c1cn(CCOc2ccc(C)cc2)c2ccccc12	none
COc1ccc(N2CCN(C(c3ccccc3OC)c3nnnn3C3CCCC3)CC2)cc1 (centres undefined)	none (no result: OX1R antag-1, OX1R antag-2, CHO parental Ca)
O=C1Nc2ccccc2/C1=C/C(=O)c1cccs1	GPR7 antagonist 26
CCOC(=O)CNC(=S)n1ncnc1N	GPR7 antagonist 16
CCOC(=O)C1CCCN(C2=NC(=O)/C(=C/c3ccc(N(C)C)cc3)S2)C1 (centres undefined)	none
CCCSc1nnc2nc3c(nn12)c1ccccc1n3C	OX1R antag-1 66
Cc1ccc(-c2cc(-c3ccc(C)cc3O)[nH]n2)cc1	none
COc1cc(=O)n(C)c2ccccc12	none
O=[N+]([O-])c1cc2c(cc1/C=N/n1cnnc1)OCO2	OX1R antag-1 77
Cc1ccc(O)c(-c2cc(-c3cccc(Br)c3)n[nH]2)c1	CHO parental Ca 54
CCN1/C(=C/c2ccc3cc(C)ccc3[n+]2CC)Sc2ccc3sccc3c21	CHO parental Ca 48 (no result: TAAR1 antagonist, TAAR1 agonist, GPR7 antagonist)
Cc1ccc(-n2c(N)c(C(=O)Nc3c(C)n(C)n(-c4ccccc4)c3=O)c3nc4ccccc4nc32)cc1C	CHO parental Ca 38 (no result: TAAR1 antagonist, TAAR1 agonist)
Cn1c(Nc2ccc(Cl)cc2)cc(=O)n(C)c1=O	none
O=C(COC(=O)c1ccccc1[N+](=O)[O-])c1ccc2c(c1)OCO2	none (no result: GPR7 antagonist)
C/C(=N\NC(=O)c1cc2ccccc2cc1O)c1ccccn1	none
CC(=O)c1ccc(NC(=O)CSc2nnc(-c3ccco3)o2)cc1	none
CCc1ccc(-n2cccc2/C=C2/C(=N)N3C(=NC2=O)SN=C3S(C)(=O)=O)cc1	TAAR1 antagonist 57, OX1R antag-1 66
c1ccc(-c2nc(-c3cccs3)[nH]c2-c2ccccc2)cc1	none
COc1ccc(S(=O)(=O)N2CCSC2c2ccc(OC)c(OC)c2)cc1 (centres undefined)	none
CC(C)(C)c1ccc(OCC(=O)O/N=C(\N)c2ccncc2)cc1	none
O=C1C=C(Nc2ccccc2C(=O)O)c2ccccc2C1=O	none
O=C(CSc1ccc2ccccc2n1)NCc1ccc2c(c1)OCO2	OX1R antag-1 54
CCN1C(=O)CCN(C2CCCC2)c2nc(Nc3ccc(C(=O)NC4CCN(C)CC4)cc3OC)ncc21	none (no result: OX1R antag-1, OX1R antag-2, GPR7 antagonist, CHO parental Ca)
O=C(Nc1nccs1)c1ccc(-c2ccccc2Cl)o1	OX1R antag-1 59.1
Cc1ccc(/C=C2\CCC3=C2OC(N)=C(C#N)C3c2ccc(C)cc2)cc1 (centres undefined)	OX1R antag-2 48, CHO parental Ca 41 (no result: TAAR1 antagonist, TAAR1 agonist)
O=C(c1ccco1)N1CCN(C(=O)N2CCCCC2)CC1	none
N#C/C(=C/c1ccc(N2CCOCC2)o1)C(=O)Nc1ccccc1	TAAR1 agonist 56 (no result: OX1R antag-1, OX1R antag-2, CHO parental Ca)
S=C(NCc1ccccc1)N1CCn2cccc2C1c1cccnc1 (centres undefined)	none (no result: OX1R antag-1, OX1R antag-2, CHO parental Ca)
O=C(c1ccc2[nH]c(=O)c(=O)[nH]c2c1)N1CCN(Cc2ccccc2)CC1	none
CCN(CC)c1ccc(/C=C/C(=O)c2ccc(Br)cc2)cc1	TAAR1 antagonist 81, TAAR1 agonist 138, OX1R antag-2 99, CHO parental Ca 91
O=C(N[C@@H]1CCC(=O)N(CC[C@H](Sc2ccccc2)c2ccccc2)CC1)OCc1ccccc1	none
NC(Cc1ccc(C(F)(F)F)cc1)c1csc(Nc2ccccn2)n1 (centres undefined)	TAAR1 agonist 46.1 (no result: OX1R antag-1, OX1R antag-2, GPR7 antagonist, CHO parental Ca)
CC(=O)[C@@]1(O)Cc2c(O)c3c(c(O)c2[C@H](O[C@H]2C[C@H](N)[C@H](O)[C@H](C)O2)C1)C(=O)c1ccccc1C3=O	TAAR1 agonist 66 (no result: OX1R antag-1, OX1R antag-2, GPR7 antagonist, CHO parental Ca)
Cc1cc(C)c(C2=NOC3C4CCC(C4)C23)c(C)c1 (centres undefined)	none
CCOc1ccccc1NC(=O)CCSc1nc2n[nH]c(C)c2c(=N)n1-c1ccccc1Cl	OX1R antag-1 53
Cc1cc(NC(=O)Nc2ccc(Cl)c(Cl)c2)no1	CHO parental Ca 82 (no result: GPR7 antagonist)
COc1ccc(OC)c(-n2c(SCC(=O)N3CCc4ccccc43)nc3c(c2=O)SCC3)c1	OX1R antag-1 39 (no result: TAAR1 antagonist, TAAR1 agonist)
O=C(/C=C/c1ccc(Br)cc1)c1ccc(NC2=NCCCS2)cc1	GPR7 antagonist 52
O=[N+]([O-])C(/C=C(\Cl)[N+](=O)[O-])=C(N1CCCCC1)N1CCCCC1	OX1R antag-1 64
O=C(CSc1nnc(Cc2ccccc2)n1-c1ccccc1)NNC(=O)Cc1ccccc1	OX1R antag-1 57
COc1ccc2c(c1)c(-c1csc(N)n1)c(C)n2C	OX1R antag-1 46
